Data published in ChEMBL document CHEMBL3576819, “Design, synthesis, biological evaluation and molecular docking studies of phenylpropanoid derivatives as potent anti-hepatitis B virus agents” (Eur J Med Chem, 2015).
Each block holds one compound with its values, some of them ahead of it.

How the values were obtained:
[1] = Selectivity index, ratio of CC50 for human HepG2.2.15 cells to IC50 for Hepatitis B virus infected in human HepG2.2.15 cells assessed as inhibition of HBeAg secretion; type: functional
Procedure, shortened: (§1)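 Selectivity index computed as CC50/IC50, with CC50 from cell death of HepG2.2.15 cells after 9 days of treatment (OD 450 nm) and IC50 from 50% inhibition of HBeAg or HBsAg secretion in the same cells; medium with drug renewed every 3 d.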

Hepatitis B virus [2] = assay: Antiviral activity against Hepatitis B virus infected in human HepG2.2.15 cells assessed as inhibition of HBsAg secretion by ELISA; type: functional, organism-based; conditions: HepG2 2.2.15
Procedure, shortened: (§2)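 HepG2.2.15 cells (MEM, 10% FBS, 380 µg/ml G418) seeded at 1×10^5 cells/ml, held 24 h at 37 °C, then treated with various drug concentrations; medium with drug renewed every 3 d for up to 9 d. Culture medium sampled on days 3, 6 and 9, stored at -20 °C, and assayed for secreted antigen. Lamivudine as positive control; IC50 = 50% inhibition of secretion; means of at least two experiments.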

Hepatitis B virus [3] = assay: Antiviral activity against Hepatitis B virus infected in human HepG2.2.15 cells assessed as inhibition of HBeAg secretion by ELISA; type: functional, organism-based; conditions: HepG2 2.2.15; procedure, shortened: as §2
[4] = Cytotoxicity against human HepG2.2.15 cells assessed as cell death after 9 days by MTT assay; type: cell-based, HepG2 2.2.15
Procedure, shortened: (§3)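 HepG2.2.15 cells (MEM, 10% FBS, 380 µg/ml G418, 37 °C, 5% CO2) seeded at 1×10^5 cells/ml, cultured 24 h, then exposed to various drug concentrations; drug-containing medium renewed every 3 d. OD read at 450 nm after 9 days; percent cell death calculated; CC50 = concentration killing 50% of cells. Means of at least two experiments.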

[5] = Selectivity index, ratio of CC50 for human HepG2.2.15 cells to IC50 for Hepatitis B virus infected in human HepG2.2.15 cells assessed as inhibition of HBsAg secretion; type: functional; procedure, shortened: as §1
Hepatitis B virus [6] = assay: Antiviral activity against Hepatitis B virus infected in human HepG2.2.15 cells assessed as inhibition of HBeAg secretion at 75 uM after 3 days by ELISA; type: functional; conditions: HepG2 2.2.15, 72 h; procedure, shortened: as §2
Hepatitis B virus [7] = assay: Antiviral activity against Hepatitis B virus infected in human HepG2.2.15 cells assessed as inhibition of HBeAg secretion at 300 uM after 9 days by ELISA; type: functional; conditions: HepG2 2.2.15, 216 h; procedure, shortened: as §2
Hepatitis B virus [8] = assay: Antiviral activity against Hepatitis B virus infected in human HepG2.2.15 cells assessed as inhibition of HBsAg secretion at 150 uM after 9 days by ELISA; type: functional; conditions: HepG2 2.2.15, 216 h; procedure, shortened: as §2
Hepatitis B virus [9] = assay: Antiviral activity against Hepatitis B virus infected in human HepG2.2.15 cells assessed as inhibition of HBsAg secretion at 75 uM after 9 days by ELISA; type: functional; conditions: HepG2 2.2.15, 216 h; procedure, shortened: as §2
Hepatitis B virus [10] = assay: Antiviral activity against Hepatitis B virus infected in human HepG2.2.15 cells assessed as inhibition of HBeAg secretion at 37.5 uM after 6 days by ELISA; type: functional; conditions: HepG2 2.2.15, 144 h; procedure, shortened: as §2
Hepatitis B virus [11] = assay: Antiviral activity against Hepatitis B virus infected in human HepG2.2.15 cells assessed as inhibition of HBsAg secretion at 300 uM after 9 days by ELISA; type: functional; conditions: HepG2 2.2.15, 216 h; procedure, shortened: as §2
Hepatitis B virus [12] = assay: Antiviral activity against Hepatitis B virus infected in human HepG2.2.15 cells assessed as inhibition of HBeAg secretion at 300 uM after 3 days by ELISA; type: functional; conditions: HepG2 2.2.15, 72 h; procedure, shortened: as §2
Hepatitis B virus [13] = assay: Antiviral activity against Hepatitis B virus infected in human HepG2.2.15 cells assessed as cell survival at 300 uM after 9 days (reference value: 100%); type: functional; conditions: HepG2 2.2.15, 216 h; procedure, shortened: as §3
Hepatitis B virus [14] = assay: Antiviral activity against Hepatitis B virus infected in human HepG2.2.15 cells assessed as cell survival at 37.5 uM after 9 days (reference value: 100%); type: functional; conditions: HepG2 2.2.15, 216 h; procedure, shortened: as §3
Hepatitis B virus [15] = assay: Antiviral activity against Hepatitis B virus infected in human HepG2.2.15 cells assessed as inhibition of HBsAg secretion at 300 uM after 3 days by ELISA; type: functional; conditions: HepG2 2.2.15, 72 h; procedure, shortened: as §2
Hepatitis B virus [16] = assay: Antiviral activity against Hepatitis B virus infected in human HepG2.2.15 cells assessed as inhibition of HBeAg secretion at 37.5 uM after 9 days by ELISA; type: functional; conditions: HepG2 2.2.15, 216 h; procedure, shortened: as §2
Hepatitis B virus [17] = assay: Antiviral activity against Hepatitis B virus infected in human HepG2.2.15 cells assessed as inhibition of HBeAg secretion at 75 uM after 6 days by ELISA; type: functional; conditions: HepG2 2.2.15, 144 h; procedure, shortened: as §2
Hepatitis B virus [18] = assay: Antiviral activity against Hepatitis B virus infected in human HepG2.2.15 cells assessed as inhibition of HBeAg secretion at 300 uM after 6 days by ELISA; type: functional; conditions: HepG2 2.2.15, 144 h; procedure, shortened: as §2
Hepatitis B virus [19] = assay: Antiviral activity against Hepatitis B virus infected in human HepG2.2.15 cells assessed as inhibition of HBeAg secretion at 75 uM after 9 days by ELISA; type: functional; conditions: HepG2 2.2.15, 216 h; procedure, shortened: as §2
Hepatitis B virus [20] = assay: Antiviral activity against Hepatitis B virus infected in human HepG2.2.15 cells assessed as inhibition of HBeAg secretion at 37.5 uM after 3 days by ELISA; type: functional; conditions: HepG2 2.2.15, 72 h; procedure, shortened: as §2
Hepatitis B virus [21] = assay: Antiviral activity against Hepatitis B virus infected in human HepG2.2.15 cells assessed as inhibition of HBsAg secretion at 37.5 uM after 9 days by ELISA; type: functional; conditions: HepG2 2.2.15, 216 h; procedure, shortened: as §2
Hepatitis B virus [22] = assay: Antiviral activity against Hepatitis B virus infected in human HepG2.2.15 cells assessed as cell survival at 150 uM after 9 days (reference value: 100%); type: functional; conditions: HepG2 2.2.15, 216 h; procedure, shortened: as §3
Hepatitis B virus [23] = assay: Antiviral activity against Hepatitis B virus infected in human HepG2.2.15 cells assessed as cell survival at 75 uM after 9 days (reference value: 100%); type: functional; conditions: HepG2 2.2.15, 216 h; procedure, shortened: as §3
Hepatitis B virus [24] = assay: Antiviral activity against Hepatitis B virus infected in human HepG2.2.15 cells assessed as inhibition of HBsAg secretion at 150 uM after 3 days by ELISA; type: functional; conditions: HepG2 2.2.15, 72 h; procedure, shortened: as §2
Hepatitis B virus [25] = assay: Antiviral activity against Hepatitis B virus infected in human HepG2.2.15 cells assessed as inhibition of HBsAg secretion at 75 uM after 6 days by ELISA; type: functional; conditions: HepG2 2.2.15, 144 h; procedure, shortened: as §2
Hepatitis B virus [26] = assay: Antiviral activity against Hepatitis B virus infected in human HepG2.2.15 cells assessed as inhibition of HBeAg secretion at 150 uM after 6 days by ELISA; type: functional; conditions: HepG2 2.2.15, 144 h; procedure, shortened: as §2
Hepatitis B virus [27] = assay: Antiviral activity against Hepatitis B virus infected in human HepG2.2.15 cells assessed as inhibition of HBsAg secretion at 300 uM after 6 days by ELISA; type: functional; conditions: HepG2 2.2.15, 144 h; procedure, shortened: as §2
Hepatitis B virus [28] = assay: Antiviral activity against Hepatitis B virus infected in human HepG2.2.15 cells assessed as inhibition of HBeAg secretion at 150 uM after 3 days by ELISA; type: functional; conditions: HepG2 2.2.15, 72 h; procedure, shortened: as §2
Hepatitis B virus [29] = assay: Antiviral activity against Hepatitis B virus infected in human HepG2.2.15 cells assessed as inhibition of HBsAg secretion at 37.5 uM after 6 days by ELISA; type: functional; conditions: HepG2 2.2.15, 144 h; procedure, shortened: as §2
Hepatitis B virus [30] = assay: Antiviral activity against Hepatitis B virus infected in human HepG2.2.15 cells assessed as inhibition of HBsAg secretion at 150 uM after 6 days by ELISA; type: functional; conditions: HepG2 2.2.15, 144 h; procedure, shortened: as §2
Hepatitis B virus [31] = assay: Antiviral activity against Hepatitis B virus infected in human HepG2.2.15 cells assessed as inhibition of HBeAg secretion at 150 uM after 9 days by ELISA; type: functional; conditions: HepG2 2.2.15, 216 h; procedure, shortened: as §2
Hepatitis B virus [32] = assay: Antiviral activity against Hepatitis B virus infected in human HepG2.2.15 cells assessed as inhibition of HBsAg secretion at 75 uM after 3 days by ELISA; type: functional; conditions: HepG2 2.2.15, 72 h; procedure, shortened: as §2

SMILES: O=C(O)/C=C/c1ccc2c(c1)OCO2
Ratio CC50/IC50 [1]: 0.96 | IC50 (Hepatitis B virus [2]): 433 µM | IC50 (Hepatitis B virus [3]): 526 µM | CC50 at 216 h [4]: 503 µM | Ratio CC50/IC50 [5]: 1.16

SMILES: COc1cc(C=O)cc(OC)c1OC
CC50 at 216 h [4]: > 1500 µM

SMILES: COc1ccc(C=O)cc1OC [3,4-DIMETHOXYBENZALDEHYDE]
CC50 at 216 h [4]: > 1500 µM

More lines, main results first:

IC50 (Hepatitis B virus [2]): 143 µM | IC50 (Hepatitis B virus [3]): 150 µM
SMILES: COc1cc(/C=C/C(=O)O/N=C/c2ccccn2)cc(OC)c1OC
inhibition at 75 µM (Hepatitis B virus [6]): 20.3% | inhibition at 300 µM (Hepatitis B virus [7]): 61.1% | inhibition at 150 µM (Hepatitis B virus [8]): 47.3% | Ratio CC50/IC50 [1]: 5.25 | inhibition at 75 µM (Hepatitis B virus [9]): 39.2% | inhibition at 37.5 µM (Hepatitis B virus [10]): 21.4% | inhibition at 300 µM (Hepatitis B virus [11]): 66.7% | inhibition at 300 µM (Hepatitis B virus [12]): 34.2% | CC50 at 216 h [4]: 787 µM | viability at 300 µM (Hepatitis B virus [13]): 89% | viability at 37.5 µM (Hepatitis B virus [14]): 108% | inhibition at 300 µM (Hepatitis B virus [15]): 15.1% | inhibition at 37.5 µM (Hepatitis B virus [16]): 30.2% | inhibition at 75 µM (Hepatitis B virus [17]): 29.2% | inhibition at 300 µM (Hepatitis B virus [18]): 53.6% | inhibition at 75 µM (Hepatitis B virus [19]): 41.2% | inhibition at 37.5 µM (Hepatitis B virus [20]): 13.4% | inhibition at 37.5 µM (Hepatitis B virus [21]): 24.1% | viability at 150 µM (Hepatitis B virus [22]): 98.1% | viability at 75 µM (Hepatitis B virus [23]): 107% | inhibition at 150 µM (Hepatitis B virus [24]): 8.39% | inhibition at 75 µM (Hepatitis B virus [25]): 17.2% | Ratio CC50/IC50 [5]: 5.52 | inhibition at 150 µM (Hepatitis B virus [26]): 35.1% | inhibition at 300 µM (Hepatitis B virus [27]): 40.5% | inhibition at 150 µM (Hepatitis B virus [28]): 28.2% | inhibition at 37.5 µM (Hepatitis B virus [29]): 12.7% | inhibition at 150 µM (Hepatitis B virus [30]): 29.6% | inhibition at 150 µM (Hepatitis B virus [31]): 47.9% | inhibition at 75 µM (Hepatitis B virus [32]): 2.96%

IC50 (Hepatitis B virus [2]): 411 µM | IC50 (Hepatitis B virus [3]): 477 µM
SMILES: COc1cc(/C=C/C(=O)O)cc2c1OCO2
Ratio CC50/IC50 [1]: 1.4 | CC50 at 216 h [4]: 667 µM | Ratio CC50/IC50 [5]: 1.62

IC50 (Hepatitis B virus [2]): > 600 µM | IC50 (Hepatitis B virus [3]): > 600 µM
SMILES: COc1cc(/C=C/C(=O)O)cc(OC)c1OC [SINAPIC ACID METHYL ETHER]
Ratio CC50/IC50 [1]: <1.39 | CC50 at 216 h [4]: 834 µM | Ratio CC50/IC50 [5]: <1.39
